Reference: ChEMBL document CHEMBL3608234, “Synthesis and antiviral evaluation of a novel series of homoserine-based inhibitors of the hepatitis C virus NS3/4A serine protease” (Bioorg Med Chem Lett, 2015)

Experiments:
[1] = Cytotoxicity against human GS4.1 cells assessed as induction of cell death; type: cell-based
In short: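 GS4.1 cells (Huh-7 with Con1 subgenomic replicon); CC50 taken as concentration giving 50% cell death, from death versus concentration data relative to blank control.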

[2] = Half life in Sprague-Dawley rat at 2 mg/kg, iv; type: ADME, organism-based; details: in vivo
[3] = Tmax in Sprague-Dawley rat at 10 mg/kg, po; type: ADME, organism-based; details: in vivo
[4] = AUC (infinity) in Sprague-Dawley rat at 2 mg/kg, iv; type: ADME, organism-based; set-up: dose 2 mg/kg, route intravenous, time infinity; details: in vivo
In short: (§1)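 Male Sprague–Dawley rats were dosed intravenously at 2 mg/kg or orally at 10 mg/kg. Plasma concentration–time data were used to derive AUC to last time point (AUCt) and AUC extrapolated to infinity, reported in ng·h/mL.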

[5] = Cmax in Sprague-Dawley rat at 10 mg/kg, po; type: ADME, organism-based; set-up: dose 10 mg/kg, route oral; details: in vivo
[6] = Intrinsic clearance in dog liver microsomes incubated for 2 hrs; type: ADME, Canis lupus familiaris; details: read-out: CLH
[7] = Clearance in Sprague-Dawley rat at 10 mg/kg, po; type: ADME, organism-based; details: in vivo
[8] = Inhibition of full length HCV 1b Con1 NS3/4A protease using HiLyte Fluor 610 peptide substrate by biochemical FRET assay; set-up: species or system Hepatitis C virus (isolate Con1)
In short: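 Fluorescence (FRET) protease assay on full-length genotype 1b Con1 HCV NS3/4A with HiLyte Fluor 610 peptide substrate; IC50 from percent inhibition versus concentration by four-parameter sigmoidal non-linear regression.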

Hepatocyte = assay: Clearance in rat cryopreserved hepatocytes incubated for 2 hrs; type: ADME, cell-based
[9] = AUCt in Sprague-Dawley rat at 2 mg/kg, iv; type: ADME, organism-based; details: in vivo; in short: as §1
[10] = Drug elimination in Sprague-Dawley rat at 2 mg/kg, iv; type: ADME, organism-based; details: in vivo
[11] = AUC (infinity) in Sprague-Dawley rat at 10 mg/kg, po; type: ADME, organism-based; set-up: dose 10 mg/kg, route oral, time infinity; details: in vivo; in short: as §1
[12] = Intrinsic clearance in Cynomologus monkey liver microsomes incubated for 2 hrs; type: ADME, Macaca fascicularis; details: cynomolgus monkey, read-out: CLH
[13] = Tmax in Sprague-Dawley rat at 2 mg/kg, iv; type: ADME, organism-based; details: in vivo
[14] = Clearance in Sprague-Dawley rat at 2 mg/kg, iv; type: ADME, organism-based; details: in vivo
[15] = Intrinsic clearance in rat liver microsomes incubated for 2 hrs; type: ADME; details: read-out: CLH
Hepatitis C virus = assay: Antiviral activity against HCV Con1 infected in human GS4.1 cells containing HCV Con1 subgenomic replicon assessed as reduction in NS5A protein expression by ELISA method; type: functional, cell-based, Hepacivirus hominis; details: genotype 1b Con1
In short: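 Huh-7 cells carrying HCV Con1 subgenomic replicon (GS4.1); replication followed as NS5A protein expression by ELISA; EC50 from 50% inhibition versus concentration data fitted by four-parameter sigmoidal non-linear regression.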

[16] = Intrinsic clearance in human liver microsomes incubated for 2 hrs; type: ADME; details: read-out: CLH
[17] = Clearance in rat liver S9 fraction incubated for 2 hrs; type: ADME, subcellular; details: read-out: CLH
In short: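 Rat liver S9 fraction incubation for 2 h; mean clearance from n = 2.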

[18] = Oral bio availability in Sprague-Dawley rat at 10 mg/kg; type: ADME, organism-based; details: in vivo
Rattus norvegicus = assay: Volume of distribution in Sprague-Dawley rat at 10 mg/kg, po; type: ADME, organism-based; details: in vivo
[19] = Drug elimination in Sprague-Dawley rat at 10 mg/kg, po; type: ADME, organism-based; details: in vivo
[20] = Volume of distribution in Sprague-Dawley rat at 2 mg/kg, iv; type: ADME, organism-based; details: in vivo
[21] = AUCt in Sprague-Dawley rat at 10 mg/kg, po; type: ADME, organism-based; details: in vivo; in short: as §1
[22] = Half life in Sprague-Dawley rat at 10 mg/kg, po; type: ADME, organism-based; details: in vivo
[23] = Cmax in Sprague-Dawley rat at 2 mg/kg, iv; type: ADME, organism-based; set-up: dose 2 mg/kg, route intravenous; details: in vivo

COc1ccc2c(OCC[C@@H]3NC(=O)N(C)CCCC/C=C\[C@@H]4C[C@@]4(C(=O)NS(=O)(=O)C4(C)CC4)NC3=O)cc(-c3nc(C(C)C)cs3)nc2c1Cl
CC50 [1]: 37400 nM | half-life [2]: 1.25 h | Tmax [3]: 0.75 h | AUC(0-inf) [4]: 1510 ng·h/mL | Cmax [5]: 798 ng/mL | microsomal CLint [6]: 19.5 µL/min/mg | CL/F [7]: 72.4 mL/min/kg | IC50 [8]: 1.7 nM | CLH (Hepatocyte): 12.6 µL/min/mg | AUC(0-t) [9]: 1520 ng·h/mL | k el [10]: 0.000158 s⁻¹ | AUC(0-inf) [11]: 2350 ng·h/mL | microsomal CLint [12]: 480 µL/min/mg | Tmax [13]: 6.6 min | clearance [14]: 22.1 mL/min/kg | microsomal CLint [15]: 20.7 µL/min/mg | EC50 (Hepatitis C virus): 28.7 nM | microsomal CLint [16]: 215 µL/min/mg | microsomal CLint [17]: 7.6 µL/min/mg | bioavailability [18]: 27% | Vd (Rattus norvegicus): 16.04 L/kg | k el [19]: 7.78e-05 s⁻¹ | Vd [20]: 2.42 L/kg | AUC(0-t) [21]: 2060 ng·h/mL | half-life [22]: 2.53 h | Cmax [23]: 2670 ng/mL
